In ChEMBL document CHEMBL5120742, “Multi-target weapons: diaryl-pyrazoline thiazolidinediones simultaneously targeting VEGFR-2 and HDAC cancer hallmarks” (RSC Med Chem, 2021):

Legend:
Histone deacetylase 4 [1] = molecular target: T1, Histone deacetylase 4 (Homo sapiens, UniProt P56524); test: Inhibition of recombinant human N-terminal His6-SUMO-tagged C-terminal SII-tagged HDAC4 expressed in Escherichia coli (BL21) DE3 pLysS cells assessed as residual activity at 50 uM using BocLys(trifluoroacetyl)-AMC as substrate incubated for 30 mins by fluorescence assay relative to control
T1 sequence (P56524 whole entry): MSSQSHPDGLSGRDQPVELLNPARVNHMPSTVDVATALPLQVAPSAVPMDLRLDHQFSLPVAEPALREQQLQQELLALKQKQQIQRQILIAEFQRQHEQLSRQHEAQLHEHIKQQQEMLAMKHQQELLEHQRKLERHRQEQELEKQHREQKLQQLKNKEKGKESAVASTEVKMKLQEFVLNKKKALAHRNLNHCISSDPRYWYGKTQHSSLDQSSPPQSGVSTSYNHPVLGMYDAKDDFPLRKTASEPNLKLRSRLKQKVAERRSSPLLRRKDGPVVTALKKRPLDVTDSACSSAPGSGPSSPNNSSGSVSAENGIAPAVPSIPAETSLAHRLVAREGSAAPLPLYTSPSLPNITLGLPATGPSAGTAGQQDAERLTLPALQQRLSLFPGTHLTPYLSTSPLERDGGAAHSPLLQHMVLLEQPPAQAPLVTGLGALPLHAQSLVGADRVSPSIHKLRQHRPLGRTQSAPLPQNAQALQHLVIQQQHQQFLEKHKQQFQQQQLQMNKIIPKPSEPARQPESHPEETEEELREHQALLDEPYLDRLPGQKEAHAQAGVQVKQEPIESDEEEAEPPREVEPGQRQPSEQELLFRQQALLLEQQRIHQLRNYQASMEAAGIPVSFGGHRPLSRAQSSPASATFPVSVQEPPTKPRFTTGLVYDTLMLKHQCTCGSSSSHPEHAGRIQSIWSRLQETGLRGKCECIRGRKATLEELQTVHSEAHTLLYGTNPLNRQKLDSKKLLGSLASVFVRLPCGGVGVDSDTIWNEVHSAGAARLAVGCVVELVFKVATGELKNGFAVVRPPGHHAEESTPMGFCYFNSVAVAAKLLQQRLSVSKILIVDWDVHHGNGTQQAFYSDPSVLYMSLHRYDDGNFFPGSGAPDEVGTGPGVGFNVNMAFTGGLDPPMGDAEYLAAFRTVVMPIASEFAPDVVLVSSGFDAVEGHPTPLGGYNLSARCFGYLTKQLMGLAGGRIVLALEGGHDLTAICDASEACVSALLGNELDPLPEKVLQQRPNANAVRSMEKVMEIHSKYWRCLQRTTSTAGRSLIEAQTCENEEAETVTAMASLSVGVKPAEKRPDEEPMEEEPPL
In short: (§1)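 Catalytic-domain HDAC4 (His6-SUMO/SII-tagged) and full-length codon-optimized human HDAC8 were expressed in E. coli BL21 DE3 pLysS from pET14b. Both were assayed in a two-step fluorogenic format with Boc-Lys(trifluoroacetyl)-AMC, followed by trypsin development. Compounds were screened first at 50 µM for residual activity.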

[2] = molecular target: T2, Histone deacetylase 8 (Homo sapiens) (UniProt Q9BY41); test: Inhibition of recombinant human N-terminal His6-SUMO-tagged C-terminal SII-tagged HDAC8 expressed in Escherichia coli (BL21) DE3 pLysS cells assessed as residual activity at 50 uM using BocLys(trifluoroacetyl)-AMC as substrate incubated for 30 mins by fluorescence assay relative to control; in short: as §1
T2 sequence (whole entry): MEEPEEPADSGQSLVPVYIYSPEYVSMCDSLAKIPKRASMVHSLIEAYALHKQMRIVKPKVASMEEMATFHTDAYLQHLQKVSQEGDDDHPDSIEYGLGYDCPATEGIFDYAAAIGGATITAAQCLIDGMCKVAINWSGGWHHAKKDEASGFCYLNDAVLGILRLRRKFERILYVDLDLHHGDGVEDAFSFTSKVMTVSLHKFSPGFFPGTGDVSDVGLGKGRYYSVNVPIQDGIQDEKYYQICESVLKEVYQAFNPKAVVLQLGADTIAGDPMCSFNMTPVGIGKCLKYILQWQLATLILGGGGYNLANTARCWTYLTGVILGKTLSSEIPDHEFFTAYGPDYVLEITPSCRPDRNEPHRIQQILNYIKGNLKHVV

Histone deacetylase 4 [3] = molecular target: T1, Histone deacetylase 4; test: Inhibition of recombinant human N-terminal His6-SUMO-tagged C-terminal SII-tagged HDAC4 expressed in Escherichia coli (BL21) DE3 pLysS cells using BocLys(trifluoroacetyl)-AMC as substrate incubated for 30 mins by fluorescence assay; in short: as §1
Histone deacetylase 8 = molecular target: T3, Histone deacetylase 8 (Homo sapiens, UniProt Q9BY41); test: Inhibition of recombinant human N-terminal His6-SUMO-tagged C-terminal SII-tagged HDAC8 expressed in Escherichia coli (BL21) DE3 pLysS cells using BocLys(trifluoroacetyl)-AMC as substrate incubated for 30 mins by fluorescence assay; in short: as §1
T3 sequence (Q9BY41 whole entry): T2 sequence (whole entry)

Histone deacetylase 1 = Histone deacetylase 1 (Homo sapiens, UniProt Q13547); test: Inhibition of recombinant human C-terminal His6-FLAG-tagged HDAC1 (1 to end residues) expressed in sf9 insect cells using Boc-Lys(acetyl)-AMC as substrate incubated for 30 mins by fluorescence assay
Histone deacetylase 1, sequence (Q13547 whole entry): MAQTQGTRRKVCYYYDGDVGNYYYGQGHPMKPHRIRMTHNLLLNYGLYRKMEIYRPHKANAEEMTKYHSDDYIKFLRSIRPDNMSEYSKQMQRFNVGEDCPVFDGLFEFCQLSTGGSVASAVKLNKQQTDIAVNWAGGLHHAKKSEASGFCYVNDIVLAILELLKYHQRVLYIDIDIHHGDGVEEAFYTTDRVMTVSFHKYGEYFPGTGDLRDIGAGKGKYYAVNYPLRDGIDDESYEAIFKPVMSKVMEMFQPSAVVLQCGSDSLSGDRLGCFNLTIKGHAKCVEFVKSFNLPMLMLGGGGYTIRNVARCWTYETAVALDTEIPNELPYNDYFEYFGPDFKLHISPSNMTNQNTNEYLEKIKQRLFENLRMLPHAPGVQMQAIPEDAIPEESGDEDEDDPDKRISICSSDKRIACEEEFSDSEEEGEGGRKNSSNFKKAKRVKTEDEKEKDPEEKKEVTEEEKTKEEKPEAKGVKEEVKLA
In short: (§2)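 Two-step fluorogenic assay with recombinant HDAC1, 2, 3 or 6. Deacetylation of Boc-Lys(acetyl)-AMC is followed by trypsin conversion of the deacetylated product to a fluorescent signal.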

Histone deacetylase 2 = Histone deacetylase 2 (Homo sapiens, UniProt Q92769); test: Inhibition of recombinant human HDAC2 Boc-Lys(acetyl)-AMC as substrate incubated for 30 mins by fluorescence assay; in short: as §2
Histone deacetylase 2, sequence (Q92769 whole entry, the tested form may be a part): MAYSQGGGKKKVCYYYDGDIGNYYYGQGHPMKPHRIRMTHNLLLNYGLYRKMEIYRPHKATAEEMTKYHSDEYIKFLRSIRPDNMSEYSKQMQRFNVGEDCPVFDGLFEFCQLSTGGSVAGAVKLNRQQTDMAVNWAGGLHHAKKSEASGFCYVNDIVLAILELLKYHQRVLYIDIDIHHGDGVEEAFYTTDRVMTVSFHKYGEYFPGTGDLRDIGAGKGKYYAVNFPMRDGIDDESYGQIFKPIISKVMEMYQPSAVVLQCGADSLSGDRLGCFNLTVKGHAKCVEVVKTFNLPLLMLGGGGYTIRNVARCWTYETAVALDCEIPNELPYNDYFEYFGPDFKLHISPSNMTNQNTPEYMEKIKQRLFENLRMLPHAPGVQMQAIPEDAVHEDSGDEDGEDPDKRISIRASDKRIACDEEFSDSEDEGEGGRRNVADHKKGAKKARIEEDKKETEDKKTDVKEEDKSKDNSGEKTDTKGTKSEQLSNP

[4] = molecular target: Histone deacetylase 3/Nuclear receptor corepressor 2 (HDAC3/NCoR2) (Homo sapiens, UniProt O15379); test: Inhibition of C-terminal His-tagged recombinant human HDAC3 (1 to 428 residues)/N-terminal GST-tagged recombinant human NCoR2 (395 to 489 residues) co-expressed in baculovirus infected Sf9 cells using Boc-Lys(acetyl)-AMC as substrate incubated for 30 mins by fluorescence assay; in short: as §2
Histone deacetylase 3/Nuclear receptor corepressor 2 (HDAC3/NCoR2), sequence (O15379 whole entry, the tested form may be a part): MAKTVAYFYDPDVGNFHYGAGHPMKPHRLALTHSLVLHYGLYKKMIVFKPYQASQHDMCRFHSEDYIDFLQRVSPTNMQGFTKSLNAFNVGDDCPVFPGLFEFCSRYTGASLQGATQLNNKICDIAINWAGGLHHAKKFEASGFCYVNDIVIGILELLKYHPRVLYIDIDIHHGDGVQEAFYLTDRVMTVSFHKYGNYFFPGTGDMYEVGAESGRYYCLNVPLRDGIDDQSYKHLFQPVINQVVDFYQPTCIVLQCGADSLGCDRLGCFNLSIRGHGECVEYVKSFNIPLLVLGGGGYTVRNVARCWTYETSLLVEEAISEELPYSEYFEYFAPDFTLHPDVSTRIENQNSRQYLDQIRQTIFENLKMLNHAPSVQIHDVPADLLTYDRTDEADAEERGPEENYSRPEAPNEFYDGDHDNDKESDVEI
Histone deacetylase 3/Nuclear receptor corepressor 2 (HDAC3/NCoR2), sequence (Q9Y618 whole entry, further chain, the tested form may be a part): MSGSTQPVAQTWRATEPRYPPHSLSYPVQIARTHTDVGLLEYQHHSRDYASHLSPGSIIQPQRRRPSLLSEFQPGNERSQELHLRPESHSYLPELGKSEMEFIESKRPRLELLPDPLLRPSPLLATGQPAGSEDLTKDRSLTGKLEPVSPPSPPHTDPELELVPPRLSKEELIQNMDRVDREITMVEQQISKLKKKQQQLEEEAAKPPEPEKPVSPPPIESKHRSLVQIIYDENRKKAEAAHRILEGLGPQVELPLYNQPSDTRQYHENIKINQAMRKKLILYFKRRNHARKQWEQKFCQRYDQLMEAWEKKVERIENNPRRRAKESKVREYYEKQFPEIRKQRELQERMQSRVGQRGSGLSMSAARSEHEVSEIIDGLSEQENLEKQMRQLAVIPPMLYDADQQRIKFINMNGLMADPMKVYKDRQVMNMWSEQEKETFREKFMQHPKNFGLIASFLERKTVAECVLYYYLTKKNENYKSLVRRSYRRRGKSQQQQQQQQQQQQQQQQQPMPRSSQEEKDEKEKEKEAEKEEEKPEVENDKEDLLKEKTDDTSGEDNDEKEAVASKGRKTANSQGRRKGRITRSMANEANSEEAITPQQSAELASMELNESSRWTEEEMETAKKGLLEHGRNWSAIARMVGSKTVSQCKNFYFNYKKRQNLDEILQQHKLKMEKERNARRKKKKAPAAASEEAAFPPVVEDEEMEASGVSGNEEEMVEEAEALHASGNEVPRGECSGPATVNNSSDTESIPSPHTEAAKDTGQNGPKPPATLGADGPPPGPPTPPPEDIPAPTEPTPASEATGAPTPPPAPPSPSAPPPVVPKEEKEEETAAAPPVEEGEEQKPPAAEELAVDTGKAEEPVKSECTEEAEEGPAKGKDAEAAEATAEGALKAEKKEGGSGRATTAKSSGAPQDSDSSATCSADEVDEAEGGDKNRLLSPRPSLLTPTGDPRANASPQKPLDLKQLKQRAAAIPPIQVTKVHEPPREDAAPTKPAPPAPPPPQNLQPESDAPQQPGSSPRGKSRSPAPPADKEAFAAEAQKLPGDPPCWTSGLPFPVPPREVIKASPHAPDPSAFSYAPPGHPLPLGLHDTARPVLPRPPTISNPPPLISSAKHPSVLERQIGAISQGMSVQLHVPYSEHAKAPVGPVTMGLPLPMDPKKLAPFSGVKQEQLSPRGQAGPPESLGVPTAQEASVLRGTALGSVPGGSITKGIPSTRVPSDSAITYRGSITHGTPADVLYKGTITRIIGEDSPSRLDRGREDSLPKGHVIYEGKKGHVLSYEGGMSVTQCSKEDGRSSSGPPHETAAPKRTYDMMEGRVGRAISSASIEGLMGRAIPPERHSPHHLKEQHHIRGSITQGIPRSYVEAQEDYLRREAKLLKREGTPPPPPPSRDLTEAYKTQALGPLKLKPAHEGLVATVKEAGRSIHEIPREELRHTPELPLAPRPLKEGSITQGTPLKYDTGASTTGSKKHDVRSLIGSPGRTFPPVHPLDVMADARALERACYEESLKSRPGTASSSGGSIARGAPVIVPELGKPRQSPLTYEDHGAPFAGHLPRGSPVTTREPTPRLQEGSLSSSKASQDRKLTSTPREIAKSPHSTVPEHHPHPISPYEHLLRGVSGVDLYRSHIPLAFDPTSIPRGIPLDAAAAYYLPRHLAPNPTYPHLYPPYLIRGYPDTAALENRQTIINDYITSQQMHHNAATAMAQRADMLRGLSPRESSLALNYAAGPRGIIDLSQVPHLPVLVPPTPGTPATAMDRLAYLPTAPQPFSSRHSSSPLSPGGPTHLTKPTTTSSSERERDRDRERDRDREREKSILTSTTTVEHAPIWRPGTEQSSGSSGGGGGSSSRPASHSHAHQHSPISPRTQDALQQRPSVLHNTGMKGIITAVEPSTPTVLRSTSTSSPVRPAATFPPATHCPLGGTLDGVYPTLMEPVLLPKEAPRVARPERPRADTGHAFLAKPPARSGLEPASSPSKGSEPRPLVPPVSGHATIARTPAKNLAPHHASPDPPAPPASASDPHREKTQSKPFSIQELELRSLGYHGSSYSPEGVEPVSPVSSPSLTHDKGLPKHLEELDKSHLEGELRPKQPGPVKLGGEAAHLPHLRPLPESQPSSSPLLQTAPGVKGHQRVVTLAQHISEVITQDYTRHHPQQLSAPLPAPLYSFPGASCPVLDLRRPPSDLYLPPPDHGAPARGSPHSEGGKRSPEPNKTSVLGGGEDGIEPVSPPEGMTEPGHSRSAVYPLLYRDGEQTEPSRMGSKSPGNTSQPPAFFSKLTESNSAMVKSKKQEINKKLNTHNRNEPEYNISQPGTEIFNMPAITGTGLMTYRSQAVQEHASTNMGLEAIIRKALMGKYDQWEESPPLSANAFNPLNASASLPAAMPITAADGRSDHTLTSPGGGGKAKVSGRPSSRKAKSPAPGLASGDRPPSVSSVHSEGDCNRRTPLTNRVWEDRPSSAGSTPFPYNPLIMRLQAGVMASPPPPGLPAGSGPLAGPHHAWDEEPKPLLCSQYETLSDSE

[5] = molecular target: T4, Protein deacetylase HDAC6 (Homo sapiens, UniProt Q9UBN7); test: Inhibition of recombinant human HDAC6 using Boc-Lys(acetyl)-AMC as substrate incubated for 30 mins by fluorescence assay; in short: as §2
T4 sequence (Q9UBN7 whole entry): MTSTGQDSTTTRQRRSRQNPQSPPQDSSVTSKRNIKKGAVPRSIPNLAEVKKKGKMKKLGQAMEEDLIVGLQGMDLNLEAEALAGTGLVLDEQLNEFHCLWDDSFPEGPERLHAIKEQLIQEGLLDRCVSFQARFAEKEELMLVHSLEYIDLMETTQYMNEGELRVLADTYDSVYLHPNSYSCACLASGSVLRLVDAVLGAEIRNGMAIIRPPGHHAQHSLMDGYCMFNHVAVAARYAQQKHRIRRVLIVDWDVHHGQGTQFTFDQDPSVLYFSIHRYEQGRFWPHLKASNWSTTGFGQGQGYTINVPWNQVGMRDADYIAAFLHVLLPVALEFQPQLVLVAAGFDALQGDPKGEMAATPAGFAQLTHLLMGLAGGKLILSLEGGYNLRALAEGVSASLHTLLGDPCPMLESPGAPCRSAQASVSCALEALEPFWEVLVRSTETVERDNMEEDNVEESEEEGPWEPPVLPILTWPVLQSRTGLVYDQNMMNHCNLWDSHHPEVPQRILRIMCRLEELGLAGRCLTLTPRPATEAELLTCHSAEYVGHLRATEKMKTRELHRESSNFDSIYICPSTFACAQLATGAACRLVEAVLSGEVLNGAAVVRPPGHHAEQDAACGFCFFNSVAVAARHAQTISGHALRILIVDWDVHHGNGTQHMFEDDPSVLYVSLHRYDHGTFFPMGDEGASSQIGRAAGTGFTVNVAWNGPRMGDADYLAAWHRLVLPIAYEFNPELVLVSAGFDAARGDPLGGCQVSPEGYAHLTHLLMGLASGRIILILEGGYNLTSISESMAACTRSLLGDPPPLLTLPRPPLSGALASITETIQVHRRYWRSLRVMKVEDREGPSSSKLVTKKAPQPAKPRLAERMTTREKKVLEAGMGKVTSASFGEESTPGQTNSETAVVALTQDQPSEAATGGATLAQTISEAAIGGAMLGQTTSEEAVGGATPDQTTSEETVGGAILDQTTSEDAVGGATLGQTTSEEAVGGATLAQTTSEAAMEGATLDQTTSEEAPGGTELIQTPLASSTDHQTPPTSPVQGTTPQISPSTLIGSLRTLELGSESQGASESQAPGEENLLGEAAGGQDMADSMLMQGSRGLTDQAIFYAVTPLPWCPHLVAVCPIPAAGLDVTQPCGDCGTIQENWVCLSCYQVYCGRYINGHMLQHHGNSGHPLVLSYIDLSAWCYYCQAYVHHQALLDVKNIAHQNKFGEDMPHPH

[6] = Cytotoxicity against HUVEC cells assessed as reduction in cell viability after 96 hrs by MTT assay; conditions: human

Activity (Histone deacetylase 4 [1]) | Activity [2] | IC50 (Histone deacetylase 4 [3]) | IC50 (Histone deacetylase 8) | IC50 (Histone deacetylase 1) | IC50 (Histone deacetylase 2) | IC50 [4] | IC50 [5] | SMILES | IC50 at 96 h [6]
36% | 45% | 0.88 µM | > 50 µM | > 50 µM | > 50 µM | > 50 µM | 7.6 µM | O=C1NC(=O)/C(=C\c2ccc(OCC(=O)N3N=C(c4ccc(F)cc4)CC3c3ccco3)cc2)S1 (configuration not stated) | 0.7 µM
13% | 22% | 0.8 µM | 25 µM | 11 µM | 21 µM | 11 µM | 13 µM | O=C1NC(=O)/C(=C\c2ccc(OCC(=O)N3N=C(c4ccc(F)cc4)CC3c3ccc(Cl)c(Cl)c3)cc2)S1 (configuration not stated) | 2 µM
5.9% | 9.4% | 0.7 µM | 10 µM | 4.9 µM | 13 µM | 9.1 µM | 39 µM | O=C1NC(=O)/C(=C\c2ccc(OCC(=O)N3N=C(c4ccccc4)CC3c3ccc(Cl)c(Cl)c3)cc2)S1 (configuration not stated) | > 10 µM
